The species entered for series [1] is Homo sapiens. The experiment in a line: Inhibition of sigma-2 receptor (unknown origin) at 10 uM relative to control.
The target in series [2] is Sigma non-opioid intracellular receptor 1 (Homo sapiens) (UniProt Q99720). As to the kind of experiment: Inhibition of sigma-1 receptor (unknown origin) at 10 uM relative to control.
For series [3], the target named is 5-hydroxytryptamine receptor 2B (Homo sapiens) (UniProt P41595). The experiment in a line: Inhibition of 5-HT2B receptor (unknown origin) at 10 uM relative to control.
Series [4] concerns the target 5-hydroxytryptamine receptor 6 (Homo sapiens) (UniProt P50406). The experiment in a line: Inhibition of 5-HT6 receptor (unknown origin) at 10 uM relative to control.
The target of series [5] is 5-hydroxytryptamine receptor 2A (Homo sapiens) (UniProt P28223). As to the kind of experiment: Inhibition of 5-HT2A receptor (unknown origin) at 10 uM relative to control.
Series [6] deals with T1, Alpha-2B adrenergic receptor (Homo sapiens) (UniProt P18089).
T1 sequence (whole entry): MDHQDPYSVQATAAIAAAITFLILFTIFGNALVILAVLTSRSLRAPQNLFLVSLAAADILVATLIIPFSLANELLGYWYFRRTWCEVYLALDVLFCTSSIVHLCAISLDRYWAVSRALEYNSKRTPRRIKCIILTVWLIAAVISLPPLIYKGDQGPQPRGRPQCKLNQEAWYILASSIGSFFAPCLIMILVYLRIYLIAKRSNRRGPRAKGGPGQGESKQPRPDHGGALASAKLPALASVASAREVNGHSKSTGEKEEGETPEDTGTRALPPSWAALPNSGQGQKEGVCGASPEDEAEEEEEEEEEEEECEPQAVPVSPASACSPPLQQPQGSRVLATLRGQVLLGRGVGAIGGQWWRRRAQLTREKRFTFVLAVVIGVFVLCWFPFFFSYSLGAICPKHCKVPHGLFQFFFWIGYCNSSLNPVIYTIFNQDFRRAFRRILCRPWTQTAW
As to the kind of experiment: Inhibition of adrenergic alpha-2B receptor (unknown origin) at 10 uM relative to control.

Series [7] deals with Kappa-type opioid receptor (Homo sapiens) (UniProt P41145). The experiment in a line: Inhibition of kappa opioid receptor (unknown origin) at 10 uM relative to control.
Series [8] can be described thus: Toxicity in po dosed albino Sprague-Dawley rat assessed as behavioral changes measured at 0.25 to 4 hrs. In kind it is organism-based. As to conditions: in vivo. The method in brief: (§1)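 Male albino Sprague-Dawley rats given compound intraperitoneally or orally (NINDS ASP); neurological impairment judged from behavioral toxicity effects. Preset screening doses (e.g., 30 mg/kg); for adequately active compounds, TD50 (mg/kg, 95% confidence intervals) derived from dose–effect data at time of peak effect.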

Series [9] has as its system Rattus norvegicus. The experiment in a line: Anticonvulsant activity in po dosed albino Sprague-Dawley rat assessed as protection against maximal electroshock-induced seizures measured at 0.25 to 4 hrs. In kind it is functional. The method in brief: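 Screened under the NINDS ASP in male albino Carworth Farms No. 1 mice (ip) or male albino Sprague-Dawley rats (ip or po), using MES, 6 Hz (32 mA) and subcutaneous pentylenetetrazol seizure tests. Initial qualitative tests used preset doses (e.g., 30, 50, 100 mg/kg). ED50 values with 95% confidence intervals came from dose–response data collected at the time of peak effect.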

For series [10], the target named is D(1A) dopamine receptor (Homo sapiens) (UniProt P21728). The experiment in a line: Inhibition of dopaminergic D1 receptor (unknown origin) at 10 uM relative to control.
The target in series [11] is Sodium-dependent dopamine transporter (Homo sapiens) (UniProt Q01959). As to the kind of experiment: Inhibition of DAT (unknown origin) at 10 uM relative to control.
Series [12] deals with D(1B) dopamine receptor (Homo sapiens) (UniProt P21918). The experiment in a line: Inhibition of dopaminergic D5 receptor (unknown origin) at 10 uM relative to control.
In series [13] the target is T2, 5-hydroxytryptamine receptor 2C (Homo sapiens) (UniProt P28335).
T2 sequence (whole entry): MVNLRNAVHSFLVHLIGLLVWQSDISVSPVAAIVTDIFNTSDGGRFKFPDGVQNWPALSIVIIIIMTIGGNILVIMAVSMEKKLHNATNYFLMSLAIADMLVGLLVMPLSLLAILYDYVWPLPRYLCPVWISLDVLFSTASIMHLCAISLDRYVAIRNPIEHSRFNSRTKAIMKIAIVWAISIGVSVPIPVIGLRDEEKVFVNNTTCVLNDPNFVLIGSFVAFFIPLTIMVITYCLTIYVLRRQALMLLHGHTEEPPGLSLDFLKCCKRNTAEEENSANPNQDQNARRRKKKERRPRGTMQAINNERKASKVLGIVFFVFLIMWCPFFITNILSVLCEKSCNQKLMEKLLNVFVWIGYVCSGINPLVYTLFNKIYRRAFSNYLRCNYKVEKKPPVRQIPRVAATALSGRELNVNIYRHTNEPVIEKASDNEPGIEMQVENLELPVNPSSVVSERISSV
As to the kind of experiment: Inhibition of 5-HT2C receptor (unknown origin) at 10 uM relative to control.

Series [14] deals with Sodium-dependent serotonin transporter (Homo sapiens) (UniProt P31645). As to the kind of experiment: Inhibition of SERT (unknown origin) at 10 uM relative to control.
Series [15] concerns the target Translocator protein (Homo sapiens) (UniProt P30536). The experiment in a line: Inhibition of PBR (unknown origin) at 10 uM relative to control.
A short description of series [16]: Toxicity in ip dosed albino Sprague-Dawley rat assessed as behavioral changes measured at 0.25 to 4 hrs. As to conditions: in vivo. In kind it is organism-based. The method in brief: as §1
The target of series [17] is Histamine H2 receptor (Homo sapiens) (UniProt P25021). The experiment in a line: Inhibition of histamine H2 receptor (unknown origin) at 10 uM relative to control.
In series [18] the target is T3, Muscarinic acetylcholine receptor M4 (Homo sapiens) (UniProt P08173).
T3 sequence (whole entry): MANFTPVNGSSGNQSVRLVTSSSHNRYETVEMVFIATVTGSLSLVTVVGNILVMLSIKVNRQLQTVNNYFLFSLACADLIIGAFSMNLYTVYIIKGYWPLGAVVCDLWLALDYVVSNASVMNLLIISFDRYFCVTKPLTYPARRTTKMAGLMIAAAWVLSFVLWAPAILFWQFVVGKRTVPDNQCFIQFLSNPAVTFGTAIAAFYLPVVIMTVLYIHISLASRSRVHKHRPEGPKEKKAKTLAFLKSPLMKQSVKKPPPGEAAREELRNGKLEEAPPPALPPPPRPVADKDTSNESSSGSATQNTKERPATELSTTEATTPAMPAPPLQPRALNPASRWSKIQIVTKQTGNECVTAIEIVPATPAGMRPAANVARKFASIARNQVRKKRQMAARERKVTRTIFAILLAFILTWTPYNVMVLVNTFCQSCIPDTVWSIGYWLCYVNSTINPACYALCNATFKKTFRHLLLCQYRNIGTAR
The experiment in a line: Inhibition of muscarinergic M4 receptor (unknown origin) at 10 uM relative to control.

Series [19] has as its target 5-hydroxytryptamine receptor 1D (Homo sapiens) (UniProt P28221). As to the kind of experiment: Inhibition of 5-HT1D receptor (unknown origin) at 10 uM relative to control.

Chain of Kappa-type opioid receptor (Homo sapiens) (P41145 whole entry): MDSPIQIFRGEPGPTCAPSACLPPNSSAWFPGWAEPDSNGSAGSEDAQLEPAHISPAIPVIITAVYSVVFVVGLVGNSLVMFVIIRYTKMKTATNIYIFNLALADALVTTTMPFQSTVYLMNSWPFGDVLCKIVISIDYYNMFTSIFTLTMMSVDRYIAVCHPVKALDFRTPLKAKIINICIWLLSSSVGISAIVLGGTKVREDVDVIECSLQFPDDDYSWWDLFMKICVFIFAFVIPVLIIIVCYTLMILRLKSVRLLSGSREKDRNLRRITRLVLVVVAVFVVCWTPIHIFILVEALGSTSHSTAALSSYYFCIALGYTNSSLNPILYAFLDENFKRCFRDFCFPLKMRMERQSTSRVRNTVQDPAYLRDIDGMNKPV
Chain of 5-hydroxytryptamine receptor 1D (Homo sapiens) (P28221 whole entry): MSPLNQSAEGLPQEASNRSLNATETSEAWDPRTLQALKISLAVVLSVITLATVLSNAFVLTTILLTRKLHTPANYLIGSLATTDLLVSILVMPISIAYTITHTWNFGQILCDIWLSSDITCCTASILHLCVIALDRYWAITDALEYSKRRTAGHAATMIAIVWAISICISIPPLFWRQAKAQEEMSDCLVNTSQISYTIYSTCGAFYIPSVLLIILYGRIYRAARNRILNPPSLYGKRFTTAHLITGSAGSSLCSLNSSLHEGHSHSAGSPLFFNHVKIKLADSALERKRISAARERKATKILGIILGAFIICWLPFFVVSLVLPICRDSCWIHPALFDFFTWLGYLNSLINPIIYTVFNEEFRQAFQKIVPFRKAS
Chain of 5-hydroxytryptamine receptor 2A (Homo sapiens) (P28223 whole entry): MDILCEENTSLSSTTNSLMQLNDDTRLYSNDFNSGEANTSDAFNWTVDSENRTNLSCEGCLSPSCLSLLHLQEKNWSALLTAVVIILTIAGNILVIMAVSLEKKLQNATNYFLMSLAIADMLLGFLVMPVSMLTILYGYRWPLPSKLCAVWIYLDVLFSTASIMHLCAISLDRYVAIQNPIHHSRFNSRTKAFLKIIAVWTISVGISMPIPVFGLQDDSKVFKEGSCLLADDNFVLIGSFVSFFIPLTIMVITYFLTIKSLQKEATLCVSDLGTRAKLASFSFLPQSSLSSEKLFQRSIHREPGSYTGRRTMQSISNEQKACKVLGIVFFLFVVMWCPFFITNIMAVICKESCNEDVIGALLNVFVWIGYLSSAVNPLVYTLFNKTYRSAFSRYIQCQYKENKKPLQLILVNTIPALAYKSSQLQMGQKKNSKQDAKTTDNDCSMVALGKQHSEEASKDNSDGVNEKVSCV
Chain of Translocator protein (Homo sapiens) (P30536 whole entry): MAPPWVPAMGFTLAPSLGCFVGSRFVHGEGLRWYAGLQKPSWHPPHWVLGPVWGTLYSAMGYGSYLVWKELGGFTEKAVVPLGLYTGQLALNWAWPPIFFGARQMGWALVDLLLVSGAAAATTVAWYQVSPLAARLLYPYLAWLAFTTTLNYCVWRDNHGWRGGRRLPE
Chain of D(1A) dopamine receptor (Homo sapiens) (P21728 whole entry): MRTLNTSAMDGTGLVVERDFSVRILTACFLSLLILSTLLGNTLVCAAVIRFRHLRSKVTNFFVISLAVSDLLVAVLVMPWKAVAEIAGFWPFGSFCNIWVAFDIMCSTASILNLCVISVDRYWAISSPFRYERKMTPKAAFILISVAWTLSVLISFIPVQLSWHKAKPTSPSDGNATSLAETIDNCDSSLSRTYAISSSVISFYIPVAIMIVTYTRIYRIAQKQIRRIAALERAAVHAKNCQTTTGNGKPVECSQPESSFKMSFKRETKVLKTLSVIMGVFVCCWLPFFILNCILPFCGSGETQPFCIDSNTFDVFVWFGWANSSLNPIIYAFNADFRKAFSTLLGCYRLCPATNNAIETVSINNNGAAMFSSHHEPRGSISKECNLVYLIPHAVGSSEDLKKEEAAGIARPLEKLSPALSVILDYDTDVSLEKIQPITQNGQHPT
Chain of Histamine H2 receptor (Homo sapiens) (P25021 whole entry): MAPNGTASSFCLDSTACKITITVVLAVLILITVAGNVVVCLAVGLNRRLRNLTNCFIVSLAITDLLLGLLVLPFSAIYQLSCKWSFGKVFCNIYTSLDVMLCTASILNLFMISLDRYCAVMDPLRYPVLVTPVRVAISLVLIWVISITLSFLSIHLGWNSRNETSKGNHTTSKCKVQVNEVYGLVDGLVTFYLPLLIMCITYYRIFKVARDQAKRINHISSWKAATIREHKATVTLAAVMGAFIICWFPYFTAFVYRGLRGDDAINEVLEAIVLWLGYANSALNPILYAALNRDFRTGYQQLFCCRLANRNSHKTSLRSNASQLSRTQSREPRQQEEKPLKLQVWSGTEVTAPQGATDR
Chain of Sodium-dependent dopamine transporter (Homo sapiens) (Q01959 whole entry): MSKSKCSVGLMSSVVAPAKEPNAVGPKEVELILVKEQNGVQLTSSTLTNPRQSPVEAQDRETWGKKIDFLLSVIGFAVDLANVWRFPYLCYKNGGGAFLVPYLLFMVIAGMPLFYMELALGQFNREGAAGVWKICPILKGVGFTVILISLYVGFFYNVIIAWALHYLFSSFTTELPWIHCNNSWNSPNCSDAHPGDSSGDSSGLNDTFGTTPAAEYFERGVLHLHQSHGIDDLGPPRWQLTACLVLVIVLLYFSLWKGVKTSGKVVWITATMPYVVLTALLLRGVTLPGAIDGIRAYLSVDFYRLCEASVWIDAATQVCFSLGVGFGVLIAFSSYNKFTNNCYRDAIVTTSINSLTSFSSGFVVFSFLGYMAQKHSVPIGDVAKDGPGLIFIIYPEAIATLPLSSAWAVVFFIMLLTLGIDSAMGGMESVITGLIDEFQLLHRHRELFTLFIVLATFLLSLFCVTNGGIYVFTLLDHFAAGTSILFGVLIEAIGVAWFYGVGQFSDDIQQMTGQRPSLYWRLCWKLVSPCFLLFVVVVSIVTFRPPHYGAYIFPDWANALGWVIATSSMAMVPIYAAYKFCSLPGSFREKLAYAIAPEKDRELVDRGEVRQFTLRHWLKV
Chain of Sodium-dependent serotonin transporter (Homo sapiens) (P31645 whole entry, looked up): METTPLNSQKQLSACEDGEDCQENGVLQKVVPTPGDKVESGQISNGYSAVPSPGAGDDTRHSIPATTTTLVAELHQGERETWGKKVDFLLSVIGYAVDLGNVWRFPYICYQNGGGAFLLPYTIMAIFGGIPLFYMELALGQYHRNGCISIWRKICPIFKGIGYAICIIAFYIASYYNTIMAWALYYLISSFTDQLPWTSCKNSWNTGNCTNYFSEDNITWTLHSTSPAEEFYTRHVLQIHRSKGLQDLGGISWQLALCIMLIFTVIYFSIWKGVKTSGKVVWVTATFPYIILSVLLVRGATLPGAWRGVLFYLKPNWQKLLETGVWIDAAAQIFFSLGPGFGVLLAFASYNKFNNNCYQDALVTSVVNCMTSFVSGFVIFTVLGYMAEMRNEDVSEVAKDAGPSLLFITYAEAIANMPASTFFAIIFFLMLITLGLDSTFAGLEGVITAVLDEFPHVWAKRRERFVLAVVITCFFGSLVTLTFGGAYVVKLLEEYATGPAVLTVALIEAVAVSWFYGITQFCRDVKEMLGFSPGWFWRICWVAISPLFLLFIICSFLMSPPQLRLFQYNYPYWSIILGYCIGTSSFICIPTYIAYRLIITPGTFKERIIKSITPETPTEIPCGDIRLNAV
Chain of D(1B) dopamine receptor (Homo sapiens) (P21918 whole entry): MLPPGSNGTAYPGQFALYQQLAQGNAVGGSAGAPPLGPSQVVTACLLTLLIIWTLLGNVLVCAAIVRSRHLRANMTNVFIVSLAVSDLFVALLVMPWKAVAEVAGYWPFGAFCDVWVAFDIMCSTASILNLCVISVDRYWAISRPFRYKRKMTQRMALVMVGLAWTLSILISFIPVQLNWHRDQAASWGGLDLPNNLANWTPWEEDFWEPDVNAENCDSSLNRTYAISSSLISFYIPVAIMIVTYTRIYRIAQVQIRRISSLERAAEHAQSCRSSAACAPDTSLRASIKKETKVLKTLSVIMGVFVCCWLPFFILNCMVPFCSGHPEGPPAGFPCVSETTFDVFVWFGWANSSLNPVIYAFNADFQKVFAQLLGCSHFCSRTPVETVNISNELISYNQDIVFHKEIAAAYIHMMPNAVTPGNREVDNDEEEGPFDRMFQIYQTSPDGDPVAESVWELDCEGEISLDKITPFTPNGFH
Chain of Sigma non-opioid intracellular receptor 1 (Homo sapiens) (Q99720 whole entry): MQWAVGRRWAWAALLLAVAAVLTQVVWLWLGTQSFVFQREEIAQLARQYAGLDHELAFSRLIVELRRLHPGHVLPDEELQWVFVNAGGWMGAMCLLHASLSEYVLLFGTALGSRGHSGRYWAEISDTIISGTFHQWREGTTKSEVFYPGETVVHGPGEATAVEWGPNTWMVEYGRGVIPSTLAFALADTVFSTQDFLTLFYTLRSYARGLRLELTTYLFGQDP
Chain of 5-hydroxytryptamine receptor 2B (Homo sapiens) (P41595 whole entry): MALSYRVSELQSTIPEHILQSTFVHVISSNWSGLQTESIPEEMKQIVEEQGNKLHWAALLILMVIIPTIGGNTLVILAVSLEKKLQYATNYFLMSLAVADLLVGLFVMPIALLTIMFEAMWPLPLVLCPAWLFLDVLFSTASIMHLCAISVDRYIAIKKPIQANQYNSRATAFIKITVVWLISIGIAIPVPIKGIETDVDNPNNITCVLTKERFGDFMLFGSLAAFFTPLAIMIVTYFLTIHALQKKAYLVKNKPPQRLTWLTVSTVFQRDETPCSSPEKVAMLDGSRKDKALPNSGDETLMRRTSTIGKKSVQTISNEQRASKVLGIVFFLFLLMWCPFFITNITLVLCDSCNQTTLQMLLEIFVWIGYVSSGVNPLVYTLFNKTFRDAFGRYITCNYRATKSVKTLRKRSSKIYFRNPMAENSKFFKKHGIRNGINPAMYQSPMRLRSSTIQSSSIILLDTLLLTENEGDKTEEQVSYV

As to `Cl.NCc1ccc(OCc2cccc(F)c2)cc1`, the inhibition in [1] was 58.4%; in series [2], 102%; in [3], 87.3%; in series [4], 44.8%; in [5] it was 88.6%; in series [6], 51.3%. The inhibition in series [7] is 1.3%; in series [10], -1.1%; in series [11] it was 76.8%; in series [12], -0.5%; in [13], 41.2%; in [14], 83.4%. In [15], the inhibition turned out to be 15.2%. The TD50 in [8] and in series [16] was more than 30 mg/kg throughout. In addition, the ED50 in series [9] was more than 30 mg/kg.
For `Cl.NCc1ccc(OCc2cccc(Cl)c2)cc1`, the inhibition in series [1] was 80.5%; in [2] it was 89.4%; in series [3] it was 39.8%; in series [17], -7.4%; in series [4], 52.4%; in series [5], 88.2%. For the same compound, the inhibition was 72% in series [6]; 13.9% in series [7]; 2.9% in series [10]; 84.1% in series [11]; 0.2% in [18]; -1.6% in [12]. In addition, the inhibition in [13] was -4.3%; in series [14] it was 76.5%; in series [15], 50%; in series [19], -0.7%. The TD50 in [8] and in [16] was more than 30 mg/kg in each case. The ED50 in [9] was more than 30 mg/kg.
Consider `Cl.NCc1ccc(OCc2ccccc2OC(F)(F)F)cc1`, for which the inhibition amounted to 89.8% in series [1]; 92.9% in [2]; 49% in series [3]; 5.8% in [17]; 22% in series [4]; 73.8% in series [5]. The inhibition was 29.5% in series [6]; 6.6% in [7]; -2.5% in [10]; 50.7% in series [11]; 1.6% in series [18]; 3.9% in [12]. Moreover, the inhibition came to 39.7% in [13], 31.4% in series [14], 4.7% in series [15] and 0.5% in series [19]. Also, the TD50 in series [8] is more than 30 mg/kg.
`Cl.NCc1ccc(OCc2ccc(F)cc2)cc1`: the inhibition in series [1] amounted to 67.6%; in series [2] it was 92.7%; in series [3], 46.5%; in series [17], 29.7%; in series [4] it was 18.1%; in series [5], 77.1%. Also, the inhibition in [6] was 37%; in [7], 14.2%; in [10], -1.9%; in series [11] it was 48.2%; in series [18], 10.4%; in series [12], 1%. Further, the inhibition in series [13] is 11.1%; in series [14] it was 71.3%; in series [15], -2.3%; in series [19], 12.7%. For the same compound, the TD50 in series [8] and in series [16] was more than 30 mg/kg each time. Further, the ED50 in series [9] was more than 30 mg/kg.
Turning to `Cl.NCc1ccc(OCc2cccc(OC(F)(F)F)c2)cc1`, the inhibition in series [1] turned out to be 87.5%; in series [2], 96.9%; in [3], 51.4%; in series [17] it was 4.2%; in series [4] it was 34.3%; in series [5], 88%. For the same compound, the inhibition in [6] was 44.3%; in series [7], 9.8%; in series [10] it was -3.3%; in series [11], 45.5%; in [18], 4.3%; in [12], 0.4%. The inhibition in series [13] is 33%; in series [14] it was 55.7%; in [15] it was 3.6%; in series [19], 12.3%. In addition, the TD50 in series [8] and in [16] was more than 30 mg/kg in each case. The 50% effective dose (ED50) in series [9] is more than 30 mg/kg.
For `Cl.NCc1ccc(OCc2ccccc2)cc1`, the inhibition in series [1] is 56.6%; in [2], 97.7%; in [3], 55.7%; in series [17], -4%; in series [4] it was 26.9%; in series [5], 76.8%. The inhibition in [6] was 27.3%; in series [7], 6%; in [10], -6%; in series [11] it was 72.2%; in series [12], 1.9%; in series [13] it was 38.2%. Also, the inhibition in series [14] was 49.1%; in [15], 11.8%; in series [19], -3.3%. Moreover, the results for the TD50 in [8] and in series [16] were more than 30 mg/kg and more than 50 mg/kg, respectively. The ED50 in series [9] was more than 30 mg/kg.
In the case of `Cl.NCc1ccc(OCc2ccccc2F)cc1`, the inhibition in series [1] was 71.6%; in series [2], 102%; in series [3], 82.4%; in series [17], 1.6%; in [4], 21.3%; in [5], 75.7%. The inhibition is 30.9% in [6]; 3.6% in series [7]; -0.2% in [10]; 61.7% in series [11]; -9% in [18]; 2.3% in series [12]. For the same compound, the inhibition in [13] was 32.6%; in [14], 34.4%; in series [15], 26.8%. Also, the TD50 in [8] was more than 30 mg/kg; in [16], more than 50 mg/kg. The median effective dose (ED50) in [9] was more than 30 mg/kg.
